pIC50: −log10 of the molar value. Calls of active or inactive are those of the source. The rule behind the calls is not given here.
What was measured:
[1] = Antioxidant activity assessed as ABTS radical scavenging activity after 6 mins; format: functional
[2] = Antioxidant activity assessed as ferric ion reducing activity using ferric-TPTZ by measuring concentration of compound with antioxidant capacity equivalent to ferrous sulfate at 0.5 mmol/L by FRAP assay; format: functional
[3] = tested on: Radical scavenging activity; test: Antioxidant activity assessed as DPPH free radical scavenging activity after 30 mins by spectrophotometric analysis; format: functional
Procedure, shortened: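 Serial dilutions of compound (100 to 3.125 µg/mL) mixed 1:1 with 0.2 mmol/L DPPH in ethanol; ethanol blank, BHT control. A515 read after 0.5 h at 25 °C; IC50 = concentration giving 50% DPPH scavenging; three replicates, mean ± SD.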

[4] = Antioxidant activity against AAPH-induced DNA breakage in Escherichia coli pBR322 at 100 uM after 1 hr using ethidium bromide staining by agarose gel electrophoresis analysis; format: functional
Procedure, shortened: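 Plasmid pBR322 DNA (4 µg/mL final) exposed to AAPH (4 mM final) in phosphate buffer (8.1 mM Na₂HPO₄, 1.9 mM NaH₂PO₄, 10.0 mM EDTA), 25 µL total; samples and Trolox standard added at 100 µM in DMSO; 37 °C, 1 h. Strand breakage resolved on 1% agarose gel in Tris-acetate-EDTA, 60 V, 100 min.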

Liver = test: Antioxidant activity in KM mouse liver microsomes assessed as inhibition of lipid peroxidation after 60 mins; format: functional, Microsome; conditions: for pIC50: 1 h; for inhibition: Microsome
Procedure, shortened: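 Liver microsomes from adult male KM mice (8–12 weeks), protein by Bradford, used at 0.67 mg protein/mL with compounds at varying concentrations, 10 mM FeSO₄ and 0.1 mM ascorbic acid in 0.2 M potassium phosphate pH 7.4; 37 °C, 60 min. Stopped with 20% TCA plus 0.67% TBA, heated 100 °C 15 min, centrifuged; MDA-TBA read at 535 nm.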

| pIC50 [1] | pIC50 [3] | pIC50 (Liver) | SMILES | Activity [2] | Activity [4] | inhibition (Liver) |
| --- | --- | --- | --- | --- | --- | --- |
| 5.14 | 4.52 |  | S=c1oc(-c2ccc3c(c2)OCCO3)nn1CNc1ccccc1Cl | 532 µM |  |  |
| 5.12 | 4.36 |  | Cc1cc(C(C)(C)C)c(O)c(C(C)(C)C)c1 [BUTYLATED HYDROXYTOLUENE] | 546 µM |  |  |
| 5.53 | 4.71 | 3.96 | Fc1cc(NCn2nc(-c3ccc4c(c3)OCCO4)oc2=S)cc(F)c1F | 240 µM | Active |  |
| 5.06 | 4.36 |  | S=c1oc(-c2ccc3c(c2)OCCO3)nn1CNc1ccc(Cl)cc1Cl | 593 µM |  |  |
| 5.23 | 4.50 |  | COc1ccc(NCn2nc(-c3ccc4c(c3)OCCO4)oc2=S)cc1 | 493 µM |  |  |
| 5.03 | 4.05 |  | FC(F)(F)c1cc(NCn2nc(-c3ccc4c(c3)OCCO4)oc2=S)cc(C(F)(F)F)c1 | > 1000 µM |  |  |
| 5.48 | 4.66 |  | Fc1cccc(F)c1NCn1nc(-c2ccc3c(c2)OCCO3)oc1=S | 268 µM | Active | Active |
| 5.19 | 4.44 |  | S=c1oc(-c2ccc3c(c2)OCCO3)nn1CNc1ccc(Br)cc1Br | > 1000 µM |  |  |
| 5.19 | 4.43 |  | Fc1ccccc1NCn1nc(-c2ccc3c(c2)OCCO3)oc1=S | 522 µM |  |  |
| 5.20 | 4.54 |  | COc1ccccc1NCn1nc(-c2ccc3c(c2)OCCO3)oc1=S | 335 µM |  |  |
| 5.14 | 4.50 |  | S=c1oc(-c2ccc3c(c2)OCCO3)nn1CNc1ccc(Cl)cc1 | 584 µM |  |  |
| 5.21 | 4.52 | 3.74 | Cc1c(C)c2c(c(C)c1O)CCC(C)(C(=O)O)O2 (stereo not given) [TROLOX] | 294 µM |  |  |
| 4.90 | 4.44 |  | S=c1oc(-c2ccc3c(c2)OCCO3)nn1CNc1ccccc1Br | 440 µM |  |  |
| 4.83 | 4.15 |  | S=c1oc(-c2ccc3c(c2)OCCO3)nn1CNc1ccc(Br)cc1 | 531 µM |  |  |
| 5.05 | 4.42 |  | O=[N+]([O-])c1cccc(NCn2nc(-c3ccc4c(c3)OCCO4)oc2=S)c1 | > 1000 µM | Active | Active |
| 5.12 | 4.45 |  | FC(F)(F)c1cccc(NCn2nc(-c3ccc4c(c3)OCCO4)oc2=S)c1 | > 1000 µM |  |  |
| 5.06 | 4.08 |  | O=[N+]([O-])c1ccc(NCn2nc(-c3ccc4c(c3)OCCO4)oc2=S)c(Cl)c1 | > 1000 µM | Active | Active |
| 4.96 | 4.05 |  | S=c1[nH]nc(-c2ccccc2)o1 | > 1000 µM |  |  |

| pIC50 [1] | pIC50 [3] | pIC50 (Liver) | SMILES | Activity [2] | Activity [4] | inhibition (Liver) |
| --- | --- | --- | --- | --- | --- | --- |
| 5.27 | 4.46 |  | S=c1oc(-c2ccc3c(c2)OCCO3)nn1CNc1cc(Cl)ccc1Cl | 899 µM |  |  |
| 4.86 | 4.06 |  | COC(=O)c1ccc2c(c1)OCCO2 | > 1000 µM |  |  |
| 5.00 | 4.32 |  | O=[N+]([O-])c1ccc(NCn2nc(-c3ccc4c(c3)OCCO4)oc2=S)cc1 | > 1000 µM |  |  |
| 5.19 | 4.53 |  | Fc1ccc(NCn2nc(-c3ccc4c(c3)OCCO4)oc2=S)cc1 | 300 µM |  |  |
| 4.73 | 4.03 |  | S=c1oc(-c2ccc3c(c2)OCCO3)nn1CNC1CCCCC1 | > 1000 µM |  |  |
| 5.18 | 4.45 |  | Fc1cccc(NCn2nc(-c3ccc4c(c3)OCCO4)oc2=S)c1 | 398 µM |  |  |
| 5.21 | 4.64 |  | S=c1oc(-c2ccc3c(c2)OCCO3)nn1CNc1cccc(Cl)c1 | 846 µM |  |  |
| 5.16 | 4.44 |  | S=c1oc(-c2ccc3c(c2)OCCO3)nn1CNc1ccc(Cl)c(Cl)c1 | 763 µM |  |  |
| 5.04 | 4.17 |  | FC(F)(F)c1ccccc1NCn1nc(-c2ccc3c(c2)OCCO3)oc1=S | > 1000 µM |  |  |
| 4.97 | 4.29 |  | S=c1oc(-c2ccc3c(c2)OCCO3)nn1CNc1cccc(Br)c1 | > 1000 µM |  |  |
| 5.46 | 4.44 |  | Cc1ccccc1NCn1nc(-c2ccc3c(c2)OCCO3)oc1=S | 292 µM | Active | Active |
| 5.24 | 4.60 |  | Cc1ccc(NCn2nc(-c3ccc4c(c3)OCCO4)oc2=S)cc1 | 434 µM |  |  |
| 4.96 | 4.32 |  | O=[N+]([O-])c1ccccc1NCn1nc(-c2ccc3c(c2)OCCO3)oc1=S | > 1000 µM | Active | Active |
| 5.28 | 4.65 |  | CCOc1ccccc1NCn1nc(-c2ccc3c(c2)OCCO3)oc1=S | 422 µM |  |  |
| 4.97 | 4.19 |  | S=c1[nH]nc(-c2ccc3c(c2)OCCO3)o1 | 612 µM |  |  |
| 4.64 | 3.97 |  | CCCCCCCCCCCCCCCCNCn1nc(-c2ccc3c(c2)OCCO3)oc1=S | > 1000 µM |  |  |
| 5.29 | 4.49 |  | S=c1oc(-c2ccc3c(c2)OCCO3)nn1CNc1ccccc1 | 735 µM | Active | Active |

From ChEMBL document CHEMBL2434867, “Synthesis and antioxidant activity of novel Mannich base of 1,3,4-oxadiazole derivatives possessing 1,4-benzodioxan” (Bioorg Med Chem, 2013)
